Blank lines part the entries; values can stand above or below the molecule they belong to.
Key:
[1] = Chemical stability at pH 4.5 after 4 hrs; type: physicochemical; conditions: buffer, read-out: Stability
How it was run: (§1)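 Compound at 0.01 mg/mL final in a 9:1 mix of aqueous buffer (pH 1.0, 4.5, 6.6 or 7.4) or simulated gastric fluid with acetonitrile, held at 37 °C in the autosampler. Injected every 4 h over 24 h onto C8 HPLC. Percent remaining from peak area at 304 nm, corrected by internal standard; products confirmed by LC/MS (-ESI).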

[2] = Chemical stability in simulated gastric fluid after 4 hrs; type: physicochemical; conditions: read-out: Stability; how it was run: as §1
[3] = Chemical stability at pH 1 after 4 hrs; type: physicochemical; conditions: buffer, read-out: Stability; how it was run: as §1
[4] = Chemical stability at pH 6.6 after 4 hrs; type: physicochemical; conditions: buffer, read-out: Stability; how it was run: as §1
[5] = Chemical stability at pH 7.4 after 4 hrs; type: physicochemical; conditions: buffer, read-out: Stability; how it was run: as §1
[6] = Chemical stability at pH 7.4 after 16 hrs; type: physicochemical; conditions: buffer, read-out: Stability; how it was run: as §1
[7] = Chemical stability at pH 6.6 after 12 hrs; type: physicochemical; conditions: buffer, read-out: Stability; how it was run: as §1
[8] = Half life in simulated intestinal fluid assessed as loss of 3-{2[8,9-Dioxo-2,6-diazabicyclo[5.2.0-[non-1(7)-en-2-yl}-3-oxido-7-oxo-7-phenyl-2,4,6-trioxa-3-phosphahept-1-yl Benzoate; type: physicochemical
How it was run: (§2)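 Compound at a final 0.01 mg/mL in 9:1 pH 8.5 buffer or simulated intestinal fluid:acetonitrile, 37 °C. HPLC injections every 4 h over 24 h, with peak area at 304 nm corrected by internal standard and identities confirmed by LC/MS. Conversion kinetics fitted to a two-step first-order model to give rate constants, half-lives and Tmax of the hemiester.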

[9] = Chemical stability at pH 4.5 after 16 hrs; type: physicochemical; conditions: buffer, read-out: Stability; how it was run: as §1
[10] = Chemical stability in simulated intestinal bile fluid after 24 hrs; type: physicochemical; conditions: read-out: Stability
How it was run: (§3)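 Compound taken up in 9:1 simulated intestinal bile fluid:acetonitrile at a final 0.01 mg/mL, held in a 37 °C autosampler. HPLC injections every 4 h over 24 h. Percent remaining taken from peak area at 304 nm, corrected by internal standard. Products identified by LC/MS (-ESI).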

[11] = Chemical stability at pH 6.6 after 24 hrs; type: physicochemical; conditions: buffer, read-out: Stability; how it was run: as §1
Glutamate NMDA receptor = assay: Displacement of [3H]CGP-39653 from rat brain NMDA receptor
How it was run: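 Competitive displacement of [3H]CGP-39653 at the NMDA recognition site, using rat whole-brain membranes.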

[12] = Chemical stability at pH 4.5 after 12 hrs; type: physicochemical; conditions: buffer, read-out: Stability; how it was run: as §1
[13] = Chemical stability at pH 6.6 after 20 hrs; type: physicochemical; conditions: buffer, read-out: Stability; how it was run: as §1
[14] = Chemical stability at pH 6.6 after 8 hrs; type: physicochemical; conditions: buffer, read-out: Stability; how it was run: as §1
[15] = Chemical stability in simulated intestinal bile fluid after 20 hrs; type: physicochemical; conditions: read-out: Stability; how it was run: as §3
Blood [16] = assay: Biodistribution in Sprague-Dawley rat blood assessed as formation of perzinfotel at 10 mg/kg, po after 0.167 hrs; type: ADME, organism-based; set-up: dose 10 mg/kg, route oral; conditions: in vivo
How it was run: (§4)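 Male Sprague-Dawley rats given [14C]-labelled compound by oral gavage (parent at 30 mg/kg, prodrug at 10 mg/kg). Blood, plasma and brain taken at 0.167, 0.5, 1, 4, 8 and 24 h (n = 3 rats/time point). Total radioactivity measured in each matrix. Metabolite profiles from HPLC with in-line radioactivity detection.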

[17] = Chemical stability in simulated intestinal bile fluid after 4 hrs; type: physicochemical; conditions: read-out: Stability; how it was run: as §3
[18] = Chemical stability in simulated gastric fluid after 8 hrs; type: physicochemical; conditions: read-out: Stability; how it was run: as §1
[19] = Chemical stability at pH 1 after 24 hrs; type: physicochemical; conditions: buffer, read-out: Stability; how it was run: as §1
[20] = Chemical stability in simulated gastric fluid after 20 hrs; type: physicochemical; conditions: read-out: Stability; how it was run: as §1
[21] = Chemical stability at pH 6.6 after 16 hrs; type: physicochemical; conditions: buffer, read-out: Stability; how it was run: as §1
[22] = Chemical stability in simulated intestinal bile fluid after 8 hrs; type: physicochemical; conditions: read-out: Stability; how it was run: as §3
Brain [23] = assay: Biodistribution in Sprague-Dawley rat brain assessed as formation of perzinfotel at 10 mg/kg, po after 0.167 hrs; type: ADME, organism-based; set-up: dose 10 mg/kg, route oral; conditions: in vivo; how it was run: as §4
[24] = Chemical stability in simulated intestinal bile fluid after 16 hrs; type: physicochemical; conditions: read-out: Stability; how it was run: as §3
[25] = Chemical stability at pH 4.5 after 8 hrs; type: physicochemical; conditions: buffer, read-out: Stability; how it was run: as §1
[26] = Chemical stability at pH 1 after 12 hrs; type: physicochemical; conditions: buffer, read-out: Stability; how it was run: as §1
[27] = Chemical stability at pH 4.5 after 24 hrs; type: physicochemical; conditions: buffer, read-out: Stability; how it was run: as §1
[28] = Chemical stability in simulated gastric fluid after 12 hrs; type: physicochemical; conditions: read-out: Stability; how it was run: as §1
[29] = Chemical stability at pH 1 after 20 hrs; type: physicochemical; conditions: buffer, read-out: Stability; how it was run: as §1
[30] = Chemical stability at pH 7.4 after 20 hrs; type: physicochemical; conditions: buffer, read-out: Stability; how it was run: as §1
Plasma [31] = assay: Biodistribution in Sprague-Dawley rat plasma assessed as formation of perzinfotel at 10 mg/kg, po after 0.5 hrs; type: ADME, organism-based; set-up: dose 10 mg/kg, route oral; conditions: in vivo; how it was run: as §4
Blood [32] = assay: Biodistribution in Sprague-Dawley rat blood assessed as formation of perzinfotel at 10 mg/kg, po after 0.5 hrs; type: ADME, organism-based; set-up: dose 10 mg/kg, route oral; conditions: in vivo; how it was run: as §4
[33] = Chemical stability at pH 7.4 after 12 hrs; type: physicochemical; conditions: buffer, read-out: Stability; how it was run: as §1
[34] = Chemical stability at pH 7.4 after 8 hrs; type: physicochemical; conditions: buffer, read-out: Stability; how it was run: as §1
Plasma [35] = assay: Stability in rat plasma assessed as conversion of benzoic acid [2-(8,9-dioxo-2,6-diaza-bicyclo[5.2.0]non-1(7)-en-2-yl)-ethyl]-hydroxy-phosphinoyloxymethyl ester to perzinfotel after 3 hrs by Lc/MS analysis; type: ADME, cell-free
How it was run: (§5)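 Dissolved at 0.05 mg/mL in rat plasma and incubated at 37 °C for 0–24 h. Samples quenched with acetonitrile and centrifuged; supernatant diluted and run on HPLC. Parent and conversion products quantified by peak area at 304 nm, corrected by internal standard, and confirmed by LC/MS. Kinetics fitted to a two-step first-order model.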

[36] = Chemical stability in simulated gastric fluid after 24 hrs; type: physicochemical; conditions: read-out: Stability; how it was run: as §1
[37] = target: Glutamate NMDA receptor (Rattus norvegicus) (UniProt P35439+Q00959+Q00960+Q00961+Q62645+Q8VHN2+Q9R1M7); assay: Antagonist activity at rat brain NMDA receptor assessed as inhibition of glutamate-induced [3H]TCP binding at 300 uM
How it was run: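 Functional NMDA antagonism was measured as inhibition of glutamate-stimulated [3H]-TCP binding to rat whole-brain membranes. The value is percent inhibition at a single concentration.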

[38] = Chemical stability at pH 1 after 16 hrs; type: physicochemical; conditions: buffer, read-out: Stability; how it was run: as §1
Plasma [39] = assay: Biodistribution in Sprague-Dawley rat plasma assessed as formation of perzinfotel at 10 mg/kg, po after 0.167 hrs; type: ADME, organism-based; set-up: dose 10 mg/kg, route oral; conditions: in vivo; how it was run: as §4
Brain [40] = assay: Biodistribution in Sprague-Dawley rat brain assessed as formation of perzinfotel at 10 mg/kg, po after 0.5 hrs; type: ADME, organism-based; set-up: dose 10 mg/kg, route oral; conditions: in vivo; how it was run: as §4
[41] = Chemical stability at pH 7.4 after 24 hrs; type: physicochemical; conditions: buffer, read-out: Stability; how it was run: as §1
[42] = Chemical stability at pH 4.5 after 20 hrs; type: physicochemical; conditions: buffer, read-out: Stability; how it was run: as §1
[43] = Chemical stability in simulated gastric fluid after 16 hrs; type: physicochemical; conditions: read-out: Stability; how it was run: as §1
Rattus norvegicus = organism: Rattus norvegicus; assay: Antinociceptive activity in Sprague-Dawley rat assessed as reversal of PGE2-induced thermal hypersensitivity after 5 hrs; type: functional
How it was run: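 Male Sprague-Dawley rats (200-250 g) fasted ~16 h and dosed orally in 2% Tween-80/0.5% methylcellulose (1 mL/kg) 0.5-48 h before intradermal PGE2 (0.1 mg in 50 µL). Tail-withdrawal latency was read 30 min later in water at 34-58 °C, with a 20 s cutoff. T10 from each rat's temperature-effect curve; within-subjects repeated-measures ANOVA, p < 0.05.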

[44] = Half life in Sprague-Dawley rat plasma assessed as loss of 3-{2[8,9-Dioxo-2,6-diazabicyclo[5.2.0-[non-1(7)-en-2-yl}-3-oxido-7-oxo-7-phenyl-2,4,6-trioxa-3-phosphahept-1-yl Benzoate; type: ADME; how it was run: as §5
[45] = Half life in pH 8.5 buffer assessed as loss of 3-{2[8,9-Dioxo-2,6-diazabicyclo[5.2.0-[non-1(7)-en-2-yl}-3-oxido-7-oxo-7-phenyl-2,4,6-trioxa-3-phosphahept-1-yl Benzoate; type: physicochemical; how it was run: as §2
[46] = Chemical stability at pH 1 after 8 hrs; type: physicochemical; conditions: buffer, read-out: Stability; how it was run: as §1
[47] = Chemical stability in simulated intestinal bile fluid after 12 hrs; type: physicochemical; conditions: read-out: Stability
How it was run: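 Compound at 0.01 mg/mL final in a 9:1 mix of simulated intestinal bile fluid and acetonitrile at 37 °C. Fed-state medium pH 5.5 with 10 mM sodium taurocholate; fasted-state medium pH 6.0 with 1 mM. Sampled every 4 h to 24 h by HPLC. Percent remaining from 304 nm peak area, corrected by internal standard.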

- remaining at 4 h [1]: 99.4%
- remaining at 4 h [2]: 91.6%
- remaining at 4 h [3]: 89%
- remaining at 4 h [4]: 95%
- remaining at 4 h [5]: 94.4%
SMILES: O=C(OCOP(=O)(CCN1CCCNc2c1c(=O)c2=O)OCOC(=O)C1CCCCC1)C1CCCCC1

- remaining at 16 h [6]: 68.7%
- remaining at 12 h [7]: 93.7%
- half-life [8]: 3.57 h
- remaining at 16 h [9]: 99.7%
- remaining at 24 h [10]: 98.1%
- remaining at 24 h [11]: 87.4%
- IC50 (Glutamate NMDA receptor): 4.2 µM
- remaining at 12 h [12]: 99.8%
- remaining at 20 h [13]: 89.4%
- remaining at 8 h [14]: 95.7%
- remaining at 20 h [15]: 98.5%
- Drug uptake (Blood [16]): 88%
- remaining at 4 h [17]: 99.5%
- remaining at 8 h [18]: 99.3%
- remaining at 24 h [19]: 97.9%
- remaining at 20 h [20]: 98.3%
- remaining at 4 h [1]: 100%
- remaining at 16 h [21]: 91.5%
- remaining at 8 h [22]: 99.3%
- Drug uptake (Brain [23]): 88%
- remaining at 16 h [24]: 98.6%
- remaining at 8 h [25]: 100%
- remaining at 12 h [26]: 98.9%
- remaining at 24 h [27]: 99.5%
- remaining at 12 h [28]: 99%
- remaining at 20 h [29]: 98%
- remaining at 20 h [30]: 62.2%
- Drug uptake (Plasma [31]): 98%
- Drug uptake (Blood [32]): 98%
- remaining at 12 h [33]: 75.6%
- remaining at 8 h [34]: 83.2%
- Stability (Plasma [35]): 90%
- remaining at 24 h [36]: 98%
- remaining at 4 h [2]: 99.6%
- remaining at 4 h [3]: 99.7%
- remaining at 4 h [4]: 98.1%
- inhibition [37]: 8%
- remaining at 16 h [38]: 98.5%
- Drug uptake (Plasma [39]): 88%
- Drug uptake (Brain [40]): 98%
- remaining at 24 h [41]: 56.7%
- remaining at 20 h [42]: 99.5%
- remaining at 16 h [43]: 98.7%
- remaining at 4 h [5]: 91.6%
- half-life [44]: < 4.2 min
- half-life [45]: 1.84 h
- remaining at 8 h [46]: 99.3%
- remaining at 12 h [47]: 98.6%
SMILES: O=C(OCOP(=O)(CCN1CCCNc2c1c(=O)c2=O)OCOC(=O)c1ccccc1)c1ccccc1
- ED50 (Rattus norvegicus): 10 mg/kg
